In ChEMBL document CHEMBL3232832, “Derivatives of dibenzothiophene for positron emission tomography imaging of α7-nicotinic acetylcholine receptors” (J Med Chem, 2013):

Experiments:
Mus musculus [1] = experiment: Toxicity in CD-1 mouse assessed as change in locomotor activity at 0.07 mCi, iv after 90 mins in presence of 3-(1,4-Diazabicyclo[3.2.2]nonan-4-yl)-6-fluorodibenzo[b,d]thiophene 5,5-Dioxide; format: organism-based; conditions: in vivo, 1.5 h
Summary of the method: (§1)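 CD-1 mice observed for behavioral and locomotor changes during self-blockade studies. [18F]tracer (0.07 mCi, i.v.) was co-injected with the non-radioactive ligand at 0.3 or 0.2 mg/kg i.v., dissolved in saline at pH 5.5. Brains were harvested at 90 min.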

Cortex [2] = experiment: Drug uptake in CD-1 mouse cortex at 70 uCi, iv administered 10 mins post ketanserin challenge measured after 90 mins; format: ADME, organism-based; conditions: in vivo, 1.5 h
Summary of the method: (§2)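 Male CD-1 mice, n=3. Drug at 2 mg/kg s.c. in saline:DMSO 5:1, with vehicle controls. [18F] radiotracer (70 µCi, SA ~14000 mCi/µmol) given i.v. 10 min later. Regions harvested 90 min after tracer, gamma counted, expressed as %ID/g. Compared by single-factor ANOVA.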

Cerebellum [3] = experiment: Drug uptake in CD-1 mouse cerebellum at 0.07 mCi, iv after 90 mins in presence of 7-(1,4-Diazabicyclo[3.2.2]nonan-4-yl)-2-fluorodibenzo[b,d]-thiophene 5,5-Dioxide; format: ADME, organism-based; conditions: in vivo, 1.5 h
Summary of the method: (§3)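 Male CD-1 mice, n=3. [18F] radiotracer (70 µCi, 0.2 mL) given i.v. together with unlabeled blocker in saline pH 5.5. Brain regions dissected at 90 min, gamma counted, expressed as %ID/g.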

Hippocampus [4] = experiment: Drug uptake in CD-1 mouse hippocampus at 70 uCi, iv followed by compound washout by gamma-counting analysis; format: ADME, organism-based; conditions: in vivo
Summary of the method: (§4)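 Male CD-1 mice (25–30 g), three per time point. [18F] radiotracer (70 µCi, SA 8000–12000 mCi/µmol, in 0.2 mL saline) given by tail vein. Killed at several times up to 90 min. Dissected regions weighed and gamma counted against injectate standards, giving %ID/g.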

[5] = Drug uptake in CD-1 mouse superior and inferior colliculus at 70 uCi, iv followed by compound washout by gamma-counting analysis; format: ADME, organism-based; conditions: in vivo
Summary of the method: (§5)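 Male CD-1 mice (25–30 g) given [18F]radioligand i.v. into a lateral tail vein (70 µCi, 8000–12000 mCi/µmol, in 0.2 mL saline). Killed by cervical dislocation at various times, three per time point. Brains dissected on ice; regions weighed and gamma-counted with injectate standards. Result as %ID/g.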

Brain [6] = experiment: Drug uptake in CD-1 mouse other brain regions at 70 uCi, iv after 90 mins in presence of nicotine; format: ADME, organism-based; conditions: in vivo, 1.5 h
Brain [7] = experiment: Drug uptake in CD-1 mouse other brain region at 70 uCi, iv administered 10 mins post spiperone challenge measured after 90 mins; format: ADME, organism-based; conditions: in vivo, 1.5 h
Summary of the method: (§6)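 Male CD-1 mice (25–30 g). […] Brains removed 90 min later and dissected on ice. Regions weighed and gamma-counted against injectate standards. Result as %ID/g, mean ± SD, n=3; ANOVA versus controls.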

Cortex [8] = experiment: Drug uptake in CD-1 mouse cortex at 70 uCi, iv administered 10 mins post spiperone challenge measured after 90 mins; format: ADME, organism-based; conditions: in vivo, 1.5 h; summary of the method: as §2
Mus musculus [9] = experiment: Toxicity in CD-1 mouse assessed as change in behavioral activity at 0.07 mCi, iv after 90 mins in presence of 3-(1,4-Diazabicyclo[3.2.2]nonan-4-yl)-6-fluorodibenzo[b,d]thiophene 5,5-Dioxide; format: organism-based; conditions: in vivo, 1.5 h; summary of the method: as §1
Cortex [10] = experiment: Drug uptake in CD-1 mouse cortex at 70 uCi, iv administered 10 mins post ondansetron challenge measured after 90 mins; format: ADME, organism-based; conditions: in vivo, 1.5 h; summary of the method: as §2
Hippocampus [11] = experiment: Drug uptake in CD-1 mouse hippocampus at 70 uCi, iv administered 10 mins post ketanserin challenge measured after 90 mins; format: ADME, organism-based; conditions: in vivo, 1.5 h; summary of the method: as §2
Cortex [12] = experiment: Drug uptake in CD-1 mouse cortex at 70 uCi, iv after 90 mins in presence of nicotine; format: ADME, organism-based; conditions: in vivo, 1.5 h
Summary of the method: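 Male CD-1 mice, n=3. […] [18F] radiotracer (70 µCi, SA ~14000 mCi/µmol) given i.v. 5 min later. Regions harvested at 90 min, gamma counted, expressed as %ID/g.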

Nucleic Acid = experiment: Ratio of drug uptake from hippocampus to cerebellum in CD-1 mouse after 90 mins; format: ADME, nucleic-acid assay; conditions: 1.5 h
Hippocampus [13] = experiment: Drug uptake in CD-1 mouse hippocampus at 70 uCi, iv administered 10 mins post SCH23390 challenge measured after 90 mins; format: ADME, organism-based; conditions: in vivo, 1.5 h; summary of the method: as §2
Hippocampus [14] = experiment: Drug uptake in CD-1 mouse hippocampus at 70 uCi, iv administered 10 mins post naltrindole challenge measured after 90 mins; format: ADME, organism-based; conditions: in vivo, 1.5 h; summary of the method: as §2
Cerebellum [15] = experiment: Drug uptake in CD-1 mouse cerebellum at 70 uCi, iv administered 10 mins post ondansetron challenge measured after 90 mins; format: ADME, organism-based; conditions: in vivo, 1.5 h; summary of the method: as §2
Hippocampus [16] = experiment: Drug uptake in CD-1 mouse hippocampus at 0.07 mCi, iv after 90 mins relative to drug uptake in CD-1 mouse cerebellum; format: ADME, organism-based; conditions: in vivo, 1.5 h
Cerebellum [17] = experiment: Drug uptake in CD-1 mouse cerebellum at 0.07 mCi, iv after 90 mins in presence of 3-(1,4-Diazabicyclo[3.2.2]nonan-4-yl)-6-fluorodibenzo[b,d]thiophene 5,5-Dioxide; format: ADME, organism-based; conditions: in vivo, 1.5 h; summary of the method: as §3
Cortex [18] = experiment: Drug uptake in CD-1 mouse cortex at 70 uCi, iv administered 10 mins post SCH23390 challenge measured after 90 mins; format: ADME, organism-based; conditions: in vivo, 1.5 h; summary of the method: as §2
Hippocampus [19] = experiment: Drug uptake in CD-1 mouse hippocampus at 70 uCi, iv administered 10 mins post SSR180711 challenge measured after 90 mins; format: ADME, organism-based; conditions: in vivo, 1.5 h
Brain [20] = experiment: Drug uptake in CD-1 mouse other brain region at 70 uCi, iv administered 10 mins post SCH23390 challenge measured after 90 mins; format: ADME, organism-based; conditions: in vivo, 1.5 h; summary of the method: as §2
Thalamus = experiment: Drug uptake in CD-1 mouse thalamus at 70 uCi, iv followed by compound washout by gamma-counting analysis; format: ADME, organism-based; conditions: in vivo; summary of the method: as §5
[21] = Drug uptake in CD-1 mouse superior and inferior colliculus at 70 uCi, iv administered 10 mins post naltrindole challenge measured after 90 mins; format: ADME, organism-based; conditions: in vivo, 1.5 h; summary of the method: as §6
[22] = Drug uptake in CD-1 mouse superior and inferior colliculus at 0.07 mCi, iv after 90 mins co-administered with SSR180711; format: ADME, organism-based; conditions: in vivo, 1.5 h
Summary of the method: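 Male CD-1 mice. [18F]tracer (0.07 mCi, SA 7900 mCi/µmol, 0.2 mL) co-injected i.v. with blocker at 0 (vehicle), 0.02, 0.2, 1 or 3 mg/kg. Blocker dissolved in saline:alcohol 9:1, pH 5.5. Brain regions harvested at 90 min and gamma-counted. %ID/g, mean ± SD, n=3 per dose; ANOVA versus controls.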

Cerebellum [23] = experiment: Drug uptake in CD-1 mouse cerebellum at 70 uCi, iv administered 10 mins post spiperone challenge measured after 90 mins; format: ADME, organism-based; conditions: in vivo, 1.5 h; summary of the method: as §2
[24] = Drug uptake in CD-1 mouse frontal cortex at 70 uCi, iv followed by compound washout by gamma-counting analysis; format: ADME, organism-based; conditions: in vivo; summary of the method: as §4
Cortex [25] = experiment: Drug uptake in CD-1 mouse cortex at 70 uCi, iv administered 10 mins post SSR180711 challenge measured after 90 mins; format: ADME, organism-based; conditions: in vivo, 1.5 h
Cerebellum [26] = experiment: Drug uptake in CD-1 mouse cerebellum at 70 uCi, iv administered 10 mins post SSR180711 challenge measured after 90 mins; format: ADME, organism-based; conditions: in vivo, 1.5 h
[27] = Drug uptake in CD-1 mouse superior and inferior colliculus at 70 uCi, iv after 90 mins in presence of nicotine; format: ADME, organism-based; conditions: in vivo, 1.5 h

O=S1(=O)c2cc(N3CCN4CCC3CC4)ccc2-c2cccc([18F])c21
94%: Drug uptake (Hippocampus [16])
5.5: Ratio (Nucleic Acid)
Not Active: Drug uptake (Brain [6]) | Drug uptake (Cortex [12]) | Drug uptake (Hippocampus [19]) | Drug uptake [22] | Drug uptake (Cortex [25]) | Drug uptake (Cerebellum [26]) | Drug uptake [27]
Active: Drug uptake (Cortex [2]) | Drug uptake (Cerebellum [3]) | Drug uptake (Hippocampus [4]) | Drug uptake [5] | Drug uptake (Brain [7]) | Drug uptake (Cortex [8]) | Drug uptake (Cortex [10]) | Drug uptake (Hippocampus [11]) | Drug uptake (Hippocampus [13]) | Drug uptake (Hippocampus [14]) | Drug uptake (Cerebellum [15]) | Drug uptake (Cerebellum [17]) | Drug uptake (Cortex [18]) | Drug uptake (Brain [20]) | Drug uptake (Thalamus) | Drug uptake [21] | Drug uptake (Cerebellum [23]) | Drug uptake [24]
Non-toxic: Activity (Mus musculus [1]) | Activity (Mus musculus [9])
